The array DNA melting data of Ke et al. (doi:10.1101/2024.01.08.574731)

Assays:
[1] = folding enthalpy; higher = less favourable; fluorescence melt of hairpins on a sequencing array, two-state fit; conditions: sodium 0.088 M
Outline: (§1)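 Bootstrapped two-state fits yielded melting temperature and folding enthalpy for library hairpins. Cy3 fluorescence, with annealed Cy3 and quencher oligos, was imaged on a sequenced MiSeq flow cell in 50 mM Na-HEPES pH 8.0, 25 mM NaCl in 2.5 °C steps up to 60 °C, and normalised to pre-quench Cy3 and to control constructs. Four replicates were combined by inverse variance, and fitted temperatures were raised by 9.35 °C to match UV melts.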

[2] = melting temperature; fluorescence melt of hairpins on a sequencing array, two-state fit, raised by 9.35 °C to match UV melts; conditions: sodium 0.088 M
Outline: as §1

| Sequence | folding enthalpy [1] | Tm [2] |
| --- | --- | --- |
| GCAGGGCGAAAGCGCCGC ((.(.((....)).).)) | -15.7 kcal/mol | 52.6 °C |
| GCAGGGCGAAAGCTCAGC ((.(.((....)).).)) | -18.4 kcal/mol | 48.3 °C |
| GCAGGGCGAAAGCTCGGC ((.(.((....)).).)) | -20.6 kcal/mol | 59.2 °C |
| GCAGGGGAAACCCTGC ((((((....)))))) | -34.9 kcal/mol | 68.1 °C |
| GCAGGGGGAAACCCCCAC (..((((....))))..) | -9.57 kcal/mol | 33.1 °C |
| GCAGGGGGAAACCCTTGC (((.(((....))).))) | -30.8 kcal/mol | 52.2 °C |
| GCAGGGGGAAACCTCTGC ((((.((....)).)))) | -39.1 kcal/mol | 55 °C |
| GCAGGTGGAAACACCCGC ((.((((....)))).)) | -23.4 kcal/mol | 50 °C |
| GCAGGTGGAAACACTTGC (((.(((....))).))) | -35.2 kcal/mol | 51.5 °C |
| GCAGGTGGAAACGCCTGC (((((.(....).))))) | -46.6 kcal/mol | 61.8 °C |
| GCAGTACCGAAAGGTTGC (((..(((....)))))) | -20.4 kcal/mol | 43.3 °C |
| GCAGTAGGAAACCACTGC (((((.(....).))))) | -29.2 kcal/mol | 48.2 °C |
| GCAGTAGGAAACTACCAC (..((((....))))..) | -6.77 kcal/mol | 19.6 °C |
| GCAGTATCGAAAGATTGC (((..(((....)))))) | -20.5 kcal/mol | 34.9 °C |
| GCAGTCGAAAGACCGTGC ((((((....)))..))) | -16.8 kcal/mol | 38.1 °C |
| GCAGTCGAAAGACGCTGC ((((((....)))..))) | -21.6 kcal/mol | 55.6 °C |
| GCAGTCGAAAGACTATGC ((((((....)))..))) | -17.8 kcal/mol | 46.2 °C |
| GCAGTCGAAAGACTCTGC ((((((....)))..))) | -16.1 kcal/mol | 41.8 °C |
| GCAGTCGGAAACGACCAC (..((((....))))..) | -8.16 kcal/mol | 32 °C |
| GCAGTCGGAAACGACTAC (.(((((....))))).) | -13.4 kcal/mol | 41.7 °C |
| GCAGTCGGAAACGGTTGC (((..((....))..))) | -25.8 kcal/mol | 42.4 °C |
| GCAGTGCCGAAAGGCTGC (((..(((....)))))) | -14.8 kcal/mol | 49.8 °C |
| GCAGTGCGAAAGCACAGC ((.((((....)))).)) | -17.1 kcal/mol | 68.2 °C |

| Sequence | folding enthalpy [1] | Tm [2] |
| --- | --- | --- |
| GCAGTGCGAAAGCGTTGC (((..((....))..))) | -17.7 kcal/mol | 56.2 °C |
| GCAGTGCGAAAGCTCAGC ((.(.((....)).).)) | -14.7 kcal/mol | 49.2 °C |
| GCAGTGGGAAACCATTGC (((.(((....))).))) | -25.6 kcal/mol | 50.1 °C |
| GCAGTTCGAAAGAATGC (((.(((....)))))) | -21.4 kcal/mol | 41.2 °C |
| GCAGTTGGAAACAACCGC ((.((((....)))).)) | -23.6 kcal/mol | 44.1 °C |
| GCATAAACGAAAGTTTGC (((..(((....)))))) | -18.5 kcal/mol | 37.4 °C |
| GCATAAGGAAACCTATGC (((((.(....).))))) | -27.1 kcal/mol | 39.2 °C |
| GCATAAGGAAACTTACGC ((.((((....)))).)) | -21.7 kcal/mol | 31.6 °C |
| GCATACGAAAGTACGTGC ((((((....)))..))) | -18.1 kcal/mol | 34.4 °C |
| GCATACGAAAGTATCTGC ((((((....)))..))) | -15.5 kcal/mol | 37.9 °C |
| GCATACGAAAGTATTGC ((((((....))).))) | -25.1 kcal/mol | 45.7 °C |
| GCATACTCGAAAGAGTGC (((..(((....)))))) | -16.8 kcal/mol | 39 °C |
| GCATAGCGAAAGCACTGC (((..((....))..))) | -13.9 kcal/mol | 39.6 °C |
| GCATAGCGAAAGCGATGC ((((.((....)).)))) | -30.9 kcal/mol | 66.1 °C |
| GCATAGCGAAAGCTCTGC (((.(((....))).))) | -45.2 kcal/mol | 49.4 °C |
| GCATAGCGAAAGCTGCGC ((..(((....)))..)) | -21 kcal/mol | 61.3 °C |
| GCATAGCGAAAGCTGTGC (((.(((....))).))) | -50.8 kcal/mol | 59.9 °C |
| GCATAGGGAAACCTATGC (((((((....))))))) | -44.2 kcal/mol | 61.7 °C |
| GCATATCGAAAGATTTGC (((.(((....))).))) | -37 kcal/mol | 46.8 °C |
| GCATATGAAAATATGC ((((((....)))))) | -29.2 kcal/mol | 52.9 °C |
| GCATATGGAAACACATGC ((((.((....)).)))) | -26.8 kcal/mol | 35.8 °C |
| GCATATGGAAACGTATGC (((((.(....).))))) | -33.3 kcal/mol | 47 °C |
| GCATCACGAAAGTGGTGC (((.(((....))).))) | -37.8 kcal/mol | 64.3 °C |

| Sequence | folding enthalpy [1] | Tm [2] |
| --- | --- | --- |
| GCATCAGCGAAAGCTTGC (((..(((....)))))) | -13.2 kcal/mol | 41.3 °C |
| GCATCAGGAAACCAATGC ((((..(....)..)))) | -12.1 kcal/mol | 23.8 °C |
| GCATCCCCGAAAGGGTGC (((..(((....)))))) | -17.5 kcal/mol | 53.5 °C |
| GCATCCGAAAGGACGTGC ((((((....)))..))) | -19.4 kcal/mol | 38.3 °C |
| GCATCCGAAAGGAGATGC ((((((....)))..))) | -33.6 kcal/mol | 50.1 °C |
| GCATCCGGAAACGGGTGC (((.(((....))).))) | -39.5 kcal/mol | 62.7 °C |
| GCATCCTCGAAAGAGTGC (((..(((....)))))) | -19.1 kcal/mol | 33.1 °C |
| GCATCGCGAAAGCAAAGC ((.(.((....)).).)) | -9.75 kcal/mol | 38.9 °C |
| GCATCGCGAAAGCAACGC ((.(.((....)).).)) | -13.5 kcal/mol | 40.6 °C |
| GCATCGCGAAAGCCCTGC (((..((....))..))) | -7.86 kcal/mol | 33 °C |
| GCATCGCGAAAGCGAAGC ((.((((....)))).)) | -19.1 kcal/mol | 61.3 °C |
| GCATCGGGAAACCAATGC ((((.((....)).)))) | -29 kcal/mol | 42.2 °C |
| GCATCGGGAAACCGATAC (.(((((....))))).) | -13.7 kcal/mol | 41.5 °C |
| GCATCTCGAAAGAGTGC (((.(((....)))))) | -49.8 kcal/mol | 53.4 °C |
| GCATGACGAAAGTCCTGC (((.(((....))).))) | -34.5 kcal/mol | 51 °C |
| GCATGAGGAAACCCATGC (((((.(....).))))) | -36.8 kcal/mol | 48.6 °C |
| GCATGAGGAAACTCATAC (.(((((....))))).) | -17.2 kcal/mol | 32.6 °C |
| GCATGAGGAAACTCGTGC (((.(((....))).))) | -47.4 kcal/mol | 52.9 °C |
| GCATGCGAAAGCAGTTGC ((((((....)))..))) | -16.5 kcal/mol | 43 °C |
| GCATGCGAAAGCATCTGC ((((((....)))..))) | -13.4 kcal/mol | 47 °C |
| GCATGCGAAAGCATTGC ((((((....))).))) | -21.3 kcal/mol | 57.9 °C |
| GCATGCGCGAAAGCGTGC (((..(((....)))))) | -13.4 kcal/mol | 51.8 °C |
| GCATGGAAACATGC (((((....))))) | -30.9 kcal/mol | 57.4 °C |

| Sequence | folding enthalpy [1] | Tm [2] |
| --- | --- | --- |
| GCATGGCGAAAGCATTGC (((..((....))..))) | -20 kcal/mol | 49.6 °C |
| GCATGGCGAAAGCCGAGC ((..(((....)))..)) | -17.1 kcal/mol | 55.7 °C |
| GCATGGCGAAAGCCTCGC ((..(((....)))..)) | -13.4 kcal/mol | 43.7 °C |
| GCATGGCGAAAGCCTGGC ((..(((....)))..)) | -18.4 kcal/mol | 53.4 °C |
| GCATGGCGAAAGCGACGC ((.(.((....)).).)) | -12.7 kcal/mol | 38.3 °C |
| GCATGGCGAAAGCTAGGC ((.(.((....)).).)) | -21.6 kcal/mol | 52.2 °C |
| GCATGTCGAAAGACTGC (((.(((....)))))) | -35 kcal/mol | 56.1 °C |
| GCATGTGGAAACACATAC (.(((((....))))).) | -14.9 kcal/mol | 38.6 °C |
| GCATTACGAAAGTATTGC (((.(((....))).))) | -29.3 kcal/mol | 48.9 °C |
| GCATTAGAAATAATGC ((((((....)))))) | -24.5 kcal/mol | 48.2 °C |
| GCATTATCGAAAGATTGC (((..(((....)))))) | -14.4 kcal/mol | 30.6 °C |
| GCATTCACGAAAGTGTGC (((..(((....)))))) | -18.2 kcal/mol | 37.6 °C |
| GCATTCCGAAAGGACTGC (((.(((....))).))) | -22.2 kcal/mol | 50.8 °C |
| GCATTCCGAAAGGATTGC (((.(((....))).))) | -35.6 kcal/mol | 54.4 °C |
| GCATTCGAAAGAAGATGC ((((((....)))..))) | -17.7 kcal/mol | 36.2 °C |
| GCATTCGAAAGAATATGC ((((((....)))..))) | -24.8 kcal/mol | 36.1 °C |
| GCATTCGAAAGAATGC ((((((....)))))) | -28.3 kcal/mol | 69.2 °C |
| GCATTCGAAAGAATTTGC ((((((....)))..))) | -16.9 kcal/mol | 30.2 °C |
| GCATTCGGAAACAAATGC (((((.(....).))))) | -28.9 kcal/mol | 38 °C |
| GCATTCGGAAACGAACGC ((.((((....)))).)) | -37.2 kcal/mol | 46.7 °C |
| GCATTCGGAAACGGATGC ((((.((....)).)))) | -36.9 kcal/mol | 54 °C |
| GCATTCTCGAAAGAGTGC (((..(((....)))))) | -24.3 kcal/mol | 40.9 °C |
